Data on two compounds can be found in ChEMBL document CHEMBL3856209, “Novel pyrazolopyridine derivatives as potential angiogenesis inhibitors: Synthesis, biological evaluation and transcriptome-based mechanistic analysis” (Eur J Med Chem, 2016).

Holding throughout (format): functional, Homo sapiens
The subject of assay [1] is HUVEC. Description: Effect on SIVA1 gene expression in serum-starved HUVEC after 6 hrs by microarray analysis relative to control.
Assay [2] has as its system HUVEC. Nature of the assay: Effect on CDC25C gene expression in serum-starved HUVEC after 6 hrs by microarray analysis relative to control. The gist of the method: (§1)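 Confluent serum-starved HUVEC (primary, pooled from 3–5 donors, passage ≤4) treated with 2 μM compound or DMSO vehicle in 2.5% FBS for 6 h or 24 h. Total RNA hybridized to Illumina Human-HT12 arrays, background-corrected, vst-transformed and rsn-normalized. Differential expression versus DMSO by moderated paired t-test (p < 0.05, |log2 fold change| > 0.5).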

For assay [3], the system named is HUVEC. Nature of the assay: Effect on HECW2 gene expression in serum-starved HUVEC after 6 hrs by microarray analysis relative to control. The gist of the method:
(§2)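 Confluent, serum-starved HUVEC (pooled from 3–5 donors, passage ≤4) treated with 2 μM compound or vehicle with 2.5% FBS for 6 h or 24 h. Total RNA hybridized to Illumina Human-HT12 arrays. Data were background-corrected, vst-transformed and rsn-normalized. Hits called by moderated paired t-test versus DMSO-treated cells, p < 0.05 and log2 fold change >|0.5|.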

The test system of assay [4] is HUVEC. Description: Effect on GLIPR1 gene expression in serum-starved HUVEC after 6 hrs by microarray analysis relative to control. The essentials: as §2
Assay [5] has as its system HUVEC. Description: Effect on GINS2 gene expression in serum-starved HUVEC after 24 hrs by microarray analysis relative to control. The gist of the method:
as §2

Assay [6] has as its system HUVEC. Nature of the assay: Effect on MYO10 gene expression in serum-starved HUVEC after 6 hrs by microarray analysis relative to control.
The test system of assay [7] is HUVEC. Description: Effect on CCNA2 gene expression in serum-starved HUVEC after 24 hrs by microarray analysis relative to control. The essentials:
as §1

In assay [8] the test system is HUVEC. Description: Effect on NSDHL gene expression in serum-starved HUVEC after 24 hrs by microarray analysis relative to control.
Assay [9] relates to HUVEC. Description: Effect on ACAT2 gene expression in serum-starved HUVEC after 24 hrs by microarray analysis relative to control. The gist of the method: (§3)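 Serum-starved confluent HUVEC treated with 2 μM compound or DMSO in 2.5% FBS for 6 h or 24 h; RNA hybridized to Illumina Human-HT12 arrays. Data background-corrected, vst-transformed and rsn-normalized. Differential probes called by moderated paired t-test (limma) at p < 0.05 and log2 fold change >|0.5| vs DMSO.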

For assay [10], the system named is HUVEC. Description: Effect on SULT1C4 gene expression in serum-starved HUVEC after 6 hrs by microarray analysis relative to control.
The subject of assay [11] is HUVEC. Nature of the assay: Effect on CDK1 gene expression in serum-starved HUVEC after 6 hrs by microarray analysis relative to control. The gist of the method: as §3
Assay [12] has as its system HUVEC. Description: Effect on ANTXR1 gene expression in serum-starved HUVEC after 6 hrs by microarray analysis relative to control. The gist of the method:
as §3

The subject of assay [13] is HUVEC. Description: Effect on PLA2G4C gene expression in serum-starved HUVEC after 6 hrs by microarray analysis relative to control. The essentials: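 Serum-starved confluent HUVEC (pooled from 3–5 donors, passage ≤4) were treated with 2 μM compound or vehicle in 2.5% FBS for 6 h or 24 h, and total RNA was isolated. Hybridization was on Illumina Human-HT12. Data were processed with bgAdjust, vst and rsn normalization. Changes versus DMSO were called by moderated paired t-test at p < 0.05 and |log2 fold change| > 0.5.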

The structures appear in SMILES notation.

`COc1ccc(Cn2nc(-c3ccccc3)c3cc(Cl)nc(N4CCNCC4)c32)cc1` came in with a log2FC in the assay on HUVEC [1] of -0.2087.
As for `COc1ccc(Cn2nc(-c3ccccc3)c3cc(Nc4ccc(N5CCN(C)CC5)cc4)nc(N4CCN(C)CC4)c32)cc1`, the “fold change (FC)” value in the assay on HUVEC [2] is recorded as -0.0013; with HUVEC [3], 0.4559; with HUVEC [4], 0.1533; in the assay on HUVEC [6], -0.0407; in the assay with HUVEC [7] it was -0.7529; in the assay on HUVEC [10], 0.1329. In addition, the “fold change (FC)” value in the assay on HUVEC [12] is given as 0.1452; with HUVEC [13] it was 0.3857. Moreover, the log2FC is -0.5372 with HUVEC [5], 1.1565 in the assay on HUVEC [8], 1.8135 with HUVEC [9] and -0.1173 in the assay on HUVEC [11].
